Source: ChEMBL document CHEMBL1152210, “Synthesis and biological evaluation of alkoxycoumarins as novel nematicidal constituents” (Bioorg Med Chem Lett, 2008)
Activity calls are given as the source filed them. No cut-off for these calls is given here.

Legend:
[1] = system: Bursaphelenchus xylophilus; experiment: Nematicidal activity against Bursaphelenchus xylophilus measured per cotton ball after 4 days by serial dilution method; format: functional
Outline: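 Cotton ball (5 mm), loaded with test compound or solvent and vacuum-dried, set on 4-day Botrytis cinerea mycelia grown on Czapek-Dox agar at 21 °C. 100 µl B. xylophilus suspension (ca. 15,000/ml in distilled water) injected into the ball; dish held at 26 °C for 4 days. Mycelial consumption scored; MED is the lowest active dose by serial dilution, top dose 160 µg/ball. Survival confirmed by methylene blue staining.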

Artemia salina = experiment: Toxicity in Artemia salina after 24 hrs by serial dilution method; format: organism-based; conditions: in vivo
Oryzias latipes = experiment: Toxicity in Oryzias latipes after 24 hrs by serial dilution method; format: organism-based; conditions: in vivo

| SMILES | MED [1] [µg] | LC50 (Artemia salina) [ppm] | LC100 (Artemia salina) [ppm] | LC50 (Oryzias latipes) [ppm] | LC100 (Oryzias latipes) [ppm] | Activity [1] |
| --- | --- | --- | --- | --- | --- | --- |
| COc1cc(OC)c2ccc(=O)oc2c1 [CITROPTEN] | 20 |  |  |  |  |  |
| COc1ccc2oc(=O)ccc2c1 | 80 | > 80 | > 80 | 75 | 100 |  |
| COc1cc2ccccc2oc1=O | 80 | > 80 | > 80 | > 100 | > 100 |  |
| COc1ccc2ccc(=O)oc2c1 [HERNIARIN] | 40 |  | 80 |  | 75 |  |
| O=c1ccc2c(OCc3ccccc3)cccc2o1 | 80 |  |  |  |  |  |
| COc1cccc2oc(=O)ccc12 | 20 | 30 | 20 | 38 | 50 |  |
| O=C(O)/C=C/c1ccccc1O |  |  |  |  |  | inactive |
| C=CCOc1cccc2oc(=O)ccc12 |  |  |  |  |  | inactive |
| CCCCCOc1cccc2oc(=O)ccc12 | 40 |  |  |  |  |  |
| C/C1=C\C[C@@H]2C[C@@H](C[C@]3(CC[C@H](C)[C@@H](C)O3)O2)OC(=O)[C@@H]2CC[C@@H](O)[C@H]3OC/C(=C\C=C\[C@H](C)C1)[C@]32O [MILBEMECTIN] | 0.6 | 0.1 | 0.6 | 0.06 | 0.25 |  |
| CCCOc1cccc2oc(=O)ccc12 | 20 |  |  |  |  |  |
| COc1cc(=O)oc2ccccc12 |  | 60 | > 80 | 75 | 100 | inactive |
| O=c1ccc2c(O)cccc2o1 |  |  |  |  |  | inactive |
| O=c1ccc2ccccc2o1 [COUMARIN] | 80 | > 80 | > 80 | 38 | 50 |  |
| CCOc1cccc2oc(=O)ccc12 | 10 | > 80 | > 80 | 75 | 100 |  |
| CCCCCCCCCCCc1cccc(O)c1 | 5 | 1 | 1.3 | 3.8 | 5 |  |
| COc1cccc2ccc(=O)oc12 | 80 | > 80 | > 80 | 100 | > 100 |  |
| CCCCOc1cccc2oc(=O)ccc12 | 40 |  |  |  |  |  |
| CCCCCCCCOc1cccc2oc(=O)ccc12 | 40 |  |  |  |  |  |
| CCCCCCCCCc1cccc(O)c1 | 2.5 | 0.6 | 1.3 | 7.5 | 10 |  |
